Data reported in publication PMC8268672 (Bioorganic Chemistry, 2021).
Values after ≈ are worked out from the molar mass of the structure shown. Where two headings read alike, the source gives them in different places.

Key:
[1] = test system: Klebsiella aerogenes (NCIM-2098); test: MIC, broth microdilution; type: cell-based; details: NCIM2098, read-out: Minimum inhibitory concentration (MIC), KA
Summary of the method: (§1)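 Antibacterial MICs by CLSI broth microdilution in Mueller-Hinton broth. Test compounds and standard drugs are serially diluted two-fold from 512 to 0.25. The bacterial broth culture is grown 2-6 h to a 0.5 McFarland turbidity, then adjusted with sterile solution to the final inoculum.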

[2] = test system: Aspergillus fumigatus (NCIM 2081); test: MIC, broth microdilution; type: cell-based; details: NCIM2081, read-out: Minimum inhibitory concentration (MIC), AF
Summary of the method: (§2)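 Antifungal MICs by CLSI broth microdilution in Sabouraud liquid medium. Test compounds and standard drugs are serially diluted two-fold from 512 to 0.25. The fungal broth culture is grown 24 h at 35 °C to a 0.5 McFarland turbidity, then adjusted with sterile solution to the final inoculum.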

[3] = test system: Klebsiella aerogenes (NCIM-2098); test: Agar disk diffusion, inhibition zone; type: cell-based; details: 100 µg/8 mm disc, triplicate, mean ± SD
[4] = test system: Influenza A/H3N2 A/HK/7/87; test: CPE reduction assay in MDCK cells; type: cell-based; details: Influenza A virus
Human Coronavirus (229E) = test: CPE reduction assay in HEL cells; type: cell-based; details: read-out: Antiviral EC50, Human Coronavirus (229E)
Para-influenza-3 virus = test: CPE reduction assay in Vero cells; type: cell-based, Parainfluenza-3 virus; details: Vero, read-out: Antiviral EC50, Para-influenza-3 virus
[5] = test system: Staphylococcus aureus (ATCC 29213); test: MIC, broth microdilution; type: cell-based; details: ATCC29213, read-out: Minimum inhibitory concentration (MIC), SA
Summary of the method: as §1

Adeno virus-2 = test: CPE reduction assay in HEL cells; type: cell-based; details: read-out: Antiviral EC50, Adeno virus-2
[6] = test system: Pseudomonas aeruginosa (MCCB 0035); test: Agar disk diffusion, inhibition zone; type: cell-based; details: 100 µg/8 mm disc, triplicate, mean ± SD
Vero cells = details: Vero cell cultures; microscopically detectable alteration of normal cell morphology
[7] = test system: Aspergillus niger (NCIM 2191); test: Agar disk diffusion, inhibition zone; type: cell-based; details: 100 µg/8 mm disc, triplicate, mean ± SD
Summary of the method: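 For the fungal strain, discs soaked in test compound solution (DMSO stock diluted with distilled water) sat on seeded Mueller-Hinton agar. Clotrimazole was the reference. Incubation ran 48 h at 35 °C, in triplicate. Zone of growth inhibition recorded in mm as the mean diameter around each disc.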

Coxsackie virus B4 = test: CPE reduction assay in Vero cells; type: cell-based; details: Enterovirus B, read-out: Antiviral EC50, Coxsackie virus B4
Vaccinia virus = test: microbe, parasite or virus in culture; type: cell-based; details: Orthopoxvirus vaccinia, HEL, read-out: Antiviral EC50, Vaccinia virus
Influenza B B/Ned/537/05 = test: CPE reduction assay in MDCK cells; type: cell-based; details: Influenza B virus, read-out: Antiviral EC50, Influenza B B/Ned/537/05, MTS
[8] = test system: Staphylococcus aureus (ATCC 29213); test: Agar disk diffusion, inhibition zone; type: cell-based; details: 100 µg/8 mm disc, triplicate, mean ± SD
Summary of the method: (§3)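 Agar disk diffusion on Mueller-Hinton agar plates seeded with a standard bacterial suspension. Test compound stock in DMSO, diluted with distilled water; 8 mm sterile filter-paper discs soaked in the solution. Ampicillin was the reference. Plates incubated at 35 °C for 24 h, in triplicate. Read-out is the average inhibition-zone diameter (mm) around each disc.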

[9] = test system: Salmonella typhimurium (NCIM-2501); test: Agar disk diffusion, inhibition zone; type: cell-based; details: 100 µg/8 mm disc, triplicate, mean ± SD
[10] = test system: Aspergillus niger (NCIM 2191); test: MIC, broth microdilution; type: cell-based; details: NCIM2191, read-out: Minimum inhibitory concentration (MIC), AN
Summary of the method: as §2

MT4 cells = details: MT4 cell cultures; colorimetric MTT cell viability assay
[11] = test system: Madin Darby canine kidney (MDCK) cells; details: dog
[12] = test system: Pseudomonas aeruginosa (MCCB 0035); test: MIC, broth microdilution; type: cell-based; details: read-out: Minimum inhibitory concentration (MIC), PA
Summary of the method: (§4)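 Broth microdilution per CLSI in Mueller-Hinton broth, using two-fold serial dilutions of test compound and reference drugs from 512 to 0.25. Bacterial broth cultures were grown 2-6 h to 0.5 McFarland turbidity, then diluted with sterile solution to the final inoculum. MIC is reported in µg/mL.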

[13] = test system: Candida albicans (NCIM 2087); test: MIC, broth microdilution; type: cell-based; details: NCIM2087, read-out: Minimum inhibitory concentration (MIC), CA
Summary of the method: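 CLSI broth microdilution in Sabouraud liquid medium, with test compound two-fold serially diluted from 512 to 0.25. Fungal broth culture grown 24 h at 35 °C to 0.5 McFarland turbidity, then adjusted with sterile solution to a final […] inoculum. MIC expressed in µg/mL.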

[14] = test system: Lactobacillus casei (NCIM-2651); test: Agar disk diffusion, inhibition zone; type: cell-based; details: 100 µg/8 mm disc, triplicate, mean ± SD
Punta Toro virus = test: CPE reduction assay in Vero cells; type: cell-based; details: read-out: Antiviral EC50, Punta Toro virus
Yellow Fever virus = test: microbe, parasite or virus in culture; type: cell-based; details: Yellow fever virus, Vero, read-out: Antiviral EC50, Yellow Fever virus
[15] = test system: Bacillus cereus (NCIM-2458); test: MIC, broth microdilution; type: cell-based; details: NCIM2458, read-out: Minimum inhibitory concentration (MIC), BC
Summary of the method: as §4

[16] = test system: Influenza A/H1N1 A/Ned/378/05; test: CPE reduction assay in MDCK cells; type: cell-based; details: Influenza A virus
[17] = test system: Candida albicans (NCIM 2087); test: Agar disk diffusion, inhibition zone; type: cell-based; details: 100 µg/8 mm disc, triplicate, mean ± SD
[18] = test system: Bacillus cereus (NCIM-2458); test: Agar disk diffusion, inhibition zone; type: cell-based; details: 100 µg/8 mm disc, triplicate, mean ± SD
[19] = test system: Aspergillus fumigatus (NCIM 2081); test: Agar disk diffusion, inhibition zone; type: cell-based; details: 100 µg/8 mm disc, triplicate, mean ± SD
[20] = test system: Cryptococcus neoformans (ATCC 9011); test: Agar disk diffusion, inhibition zone; type: cell-based; details: 100 µg/8 mm disc, triplicate, mean ± SD
[21] = test system: Streptococcus pneumonia (ATCC 49619); test: Agar disk diffusion, inhibition zone; type: cell-based; details: 100 µg/8 mm disc, triplicate, mean ± SD
[22] = test system: Escherichia coli (ATCC 8739); test: MIC, broth microdilution; type: cell-based; details: ATCC8739, read-out: Minimum inhibitory concentration (MIC), EC
Summary of the method: as §4

Sindbis virus = test: CPE reduction assay in Vero cells; type: cell-based; details: read-out: Antiviral EC50, Sindbis virus
[23] = test system: Human embryonic lung (HEL) cells; details: HEL cell cultures; microscopically detectable alteration of normal cell morphology
Reovirus-1 = test: CPE reduction assay in Vero cells; type: cell-based; details: read-out: Antiviral EC50, Reovirus-1
[24] = test system: Cryptococcus neoformans (ATCC 9011); test: MIC, broth microdilution; type: cell-based; details: ATCC9011, read-out: Minimum inhibitory concentration (MIC), CN
Summary of the method: as §2

[25] = test system: Escherichia coli (ATCC 8739); test: Agar disk diffusion, inhibition zone; type: cell-based; details: 100 µg/8 mm disc, triplicate, mean ± SD
Summary of the method: as §3

[26] = read-out: Antiviral EC50, Influenza A/H3N2 A/HK/7/87, MTS
[27] = read-out: Antiviral EC50, Influenza A/H3N2 A/HK/7/87, visual CPE score
[28] = read-out: Antiviral EC50, Influenza A/H1N1 A/Ned/378/05, MTS
[29] = read-out: Antiviral EC50, Influenza A/H1N1 A/Ned/378/05, visual CPE score

## Cc1ccc(S(=O)(=O)N2C(=O)CSC2c2cccc([N+](=O)[O-])c2)cc1 (stereo not drawn) [5p, 3-[(4-Methylphenyl)sulfonyl]-2-(3-nitrophenyl)-1,3-thiazolidin-4-one]
[1]
  MIC: 16 µg/mL (≈ 42.3 µM)
[2]
  MIC: 8 µg/mL (≈ 21.1 µM)
[3]
  Diameter of growth inhibition zone, KA: 14 ± 0.75 mm
[4]; [26]
  EC50: > 100 µM
[4]; [27]
  EC50: > 100 µM
Human Coronavirus (229E)
  EC50: > 100 µM
Para-influenza-3 virus
  EC50: > 100 µM
[5]
  MIC: 32 µg/mL (≈ 84.6 µM)
Adeno virus-2
  EC50: > 100 µM
[6]
  Diameter of growth inhibition zone, PA: 14 ± 1.1 mm
Vero cells
  Minimum cytotoxic conc.: >100 µM
[7]
  Diameter of growth inhibition zone, AN: 20 ± 0.9 mm
Coxsackie virus B4
  EC50: > 100 µM
Vaccinia virus
  EC50: > 100 µM
Influenza B B/Ned/537/05
  EC50: > 100 µM
[8]
  Diameter of growth inhibition zone, SA: 16 ± 0.9 mm
[9]
  Diameter of growth inhibition zone, ST: 12 ± 0.1 mm
[10]
  MIC: 8 µg/mL (≈ 21.1 µM)
MT4 cells
  Minimum cytotoxic conc.: >125 µM
[11]
  Cytotoxicity, Minimum cytotoxic conc.: >100 µM
[12]
  MIC: 64 µg/mL (≈ 169 µM)
[13]
  MIC: 4 µg/mL (≈ 10.6 µM)
[14]
  Diameter of growth inhibition zone, LC: 12 ± 1.56 mm
Punta Toro virus
  EC50: > 100 µM
Yellow Fever virus
  EC50: > 100 µM
[15]
  MIC: 64 µg/mL (≈ 169 µM)
[16]; [28]
  EC50: > 100 µM
[16]; [29]
  EC50: > 100 µM
[17]
  Diameter of growth inhibition zone, CA: 22 ± 1.2 mm
[18]
  Diameter of growth inhibition zone, BC: 10 ± 0.4 mm
[19]
  Diameter of growth inhibition zone, AF: 20 ± 1.1 mm
[20]
  Diameter of growth inhibition zone, CN: 19 ± 1.0 mm
[21]
  Diameter of growth inhibition zone, SP: 08 ± 0.87 mm
[22]
  MIC: 32 µg/mL (≈ 84.6 µM)
Sindbis virus
  EC50: > 100 µM
[23]
  Minimum cytotoxic conc.: >100 µM
Reovirus-1
  EC50: > 100 µM
[24]
  MIC: 2 µg/mL (≈ 5.28 µM)
[25]
  Diameter of growth inhibition zone, EC: 16 ± 0.69 mm

## Cc1ccc(S(=O)(=O)N2C(=O)CSC2c2ccc([N+](=O)[O-])cc2)cc1 (stereo not drawn) [5q, 3-[(4-Methylphenyl)sulfonyl]-2-(4-nitrophenyl)-1,3-thiazolidin-4-one]
[1]
  MIC: 32 µg/mL (≈ 84.6 µM)
[2]
  MIC: 4 µg/mL (≈ 10.6 µM)
[3]
  Diameter of growth inhibition zone, KA: 12 ± 0.4 mm
[4]; [26]
  EC50: > 100 µM
[4]; [27]
  EC50: > 100 µM
Human Coronavirus (229E)
  EC50: > 100 µM
Para-influenza-3 virus
  EC50: > 100 µM
[5]
  MIC: 32 µg/mL (≈ 84.6 µM)
Adeno virus-2
  EC50: > 100 µM
[6]
  Diameter of growth inhibition zone, PA: 18 ± 1.2 mm
Vero cells
  Minimum cytotoxic conc.: >100 µM
[7]
  Diameter of growth inhibition zone, AN: 22 ± 0.46 mm
Coxsackie virus B4
  EC50: > 100 µM
Vaccinia virus
  EC50: > 100 µM
Influenza B B/Ned/537/05
  EC50: > 100 µM
[8]
  Diameter of growth inhibition zone, SA: 18 ± 1.2 mm
[9]
  Diameter of growth inhibition zone, ST: 10 ± 1.1 mm
[10]
  MIC: 4 µg/mL (≈ 10.6 µM)
MT4 cells
  Minimum cytotoxic conc.: >125 µM
[11]
  Cytotoxicity, Minimum cytotoxic conc.: >100 µM
[12]
  MIC: 32 µg/mL (≈ 84.6 µM)
[13]
  MIC: 4 µg/mL (≈ 10.6 µM)
[14]
  Diameter of growth inhibition zone, LC: 14 ± 0.4 mm
Punta Toro virus
  EC50: > 100 µM
Yellow Fever virus
  EC50: > 100 µM
[15]
  MIC: 32 µg/mL (≈ 84.6 µM)
[16]; [28]
  EC50: > 100 µM
[16]; [29]
  EC50: > 100 µM
[17]
  Diameter of growth inhibition zone, CA: 23 ± 1.2 mm
[18]
  Diameter of growth inhibition zone, BC: 12 ± 0.6 mm
[19]
  Diameter of growth inhibition zone, AF: 21 ± 0.63 mm
[20]
  Diameter of growth inhibition zone, CN: 19 ± 1.3 mm
[21]
  Diameter of growth inhibition zone, SP: 10 ± 0.45 mm
[22]
  MIC: 16 µg/mL (≈ 42.3 µM)
Sindbis virus
  EC50: > 100 µM
[23]
  Minimum cytotoxic conc.: >100 µM
Reovirus-1
  EC50: > 100 µM
[24]
  MIC: 2 µg/mL (≈ 5.28 µM)
[25]
  Diameter of growth inhibition zone, EC: 17 ± 1.2 mm
